The record followed here is ChEMBL document CHEMBL3596100, “The synthesis and biological activity of novel anthracenone-pyranones and anthracenone-furans” (Bioorg Med Chem, 2015).

The test system of one test is A2780. Description: Growth inhibition of human A2780 cells after 72 hrs by MTT assay. The format is functional. Put shortly: (§1)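 Cells kept in DMEM with 10% FBS, glutamine, penicillin/streptomycin at 37 °C, 5% CO2; plated in duplicate at 2500–4000 cells/well, dosed 24 h later during log growth. After 72 h drug exposure, MTT read at 540 nm. […] Assays in triplicate, standard error reported.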
(In general: Tetrazolium dyes change colour on reduction, which living cells bring about.)

For a further test, the system named is P338. In words: Growth inhibition of mouse […] cells. The format is functional, cell-based.
Test [1] can be described thus: (§2) Growth inhibition of mouse SMA cells after 72 hrs by MTT assay. The format is functional. Put shortly: as §1
The next test concerns MCF7. In words: Growth inhibition of human MCF7 cells after 72 hrs by MTT assay. The format is functional. Put shortly: as §1
Test [2] can be described thus: (§3) Growth inhibition of human U87 cells after 72 hrs by MTT assay. The format is functional, U-87MG ATCC. As to conditions: U-87 MG. In short, it runs like this: as §1
The next test has as its system A-431. Description: Growth inhibition of human A431 cells after 72 hrs by MTT assay. It counts as functional. Put shortly: as §1
A short description of test [3]: (§4) Growth inhibition of human H460 cells after 72 hrs by MTT assay. As to conditions: NCI-H460, 72 h. It counts as functional. In short, it runs like this: as §1
For the next test, the system named is DU-145. In words: Growth inhibition of human DU145 cells after 72 hrs by MTT assay. It counts as functional. In short, it runs like this: as §1
Test [4] is described as follows: (§5) Growth inhibition of human BE(2)-C cells after 72 hrs by MTT assay. The format is functional. In short, it runs like this: as §1
A short description of test [5]: (§6) Growth inhibition of human SJ-G2 cells after 72 hrs by MTT assay. The format is functional. The note with it: SJ-G2, 72 h. In short, it runs like this: as §1
The test system of the next test is HT-29. In words: Growth inhibition of human HT-29 cells after 72 hrs by MTT assay. It counts as functional. Put shortly:
as §1

Test [6] is described as follows: (§7) Growth inhibition of human MIA cells after 72 hrs by MTT assay. The format is functional. Put shortly: as §1
The test system of another test is SMA. The test is described as §2. It counts as functional. Put shortly: as §1
The next test deals with U-87MG ATCC. The description is as §3. The format is functional. Put shortly: as §1
The next test concerns NCI-H460. The test is described as §4. The format is functional. Put shortly:
as §1

The next test deals with BE(2)-C. Described as §5. The format is functional. In short, it runs like this:
as §1

The next test deals with SJ-G2. Described as §6. The format is functional. In short, it runs like this: as §1
A further test relates to MIA. The description is as §7. The format is functional. Put shortly:
as §1

Active and inactive are the calls of the source. The rule behind the calls is not given here.

For orientation: GI50 means the concentration at which growth is held to half of that of the control. For orientation: IC50 means the midpoint of a concentration-inhibition curve. In the case of `Cc1cc2c(c3oc(C4(C)CO4)cc(=O)c13)C(=O)c1c(O)cccc1C2=O` (racemic), the GI50 with A2780 (A2780, 72 h) is 290 nM; in test [1] it was 160 nM; in the test on MCF7 (MCF7, 72 h) it was 1300 nM; in [2], 990 nM; in the test with A-431 (A-431, 72 h) it was 950 nM; in [3] it was 2100 nM. Besides, the GI50 is 840 nM in the test with DU-145 (DU-145, 72 h); 170 nM in test [4]; 800 nM in test [5]; 2000 nM in the test with HT-29 (HT-29, 72 h); 900 nM in test [6]. Moreover, 1 nM corresponded to half-maximal inhibition in the test with P338 (IC50).
In the case of `CCCCc1cc2c(C)cc3c(c2oc1=O)C(=O)c1c(OC(C)C)cccc1C3=O`, the “growth inhibition (GI)” value in the test on A2780, in the test on SMA, with MCF7, with U-87MG ATCC, with A-431 and with NCI-H460 was “Active” throughout. Also, the “growth inhibition (GI)” value in the test on DU-145, in the test with BE(2)-C, in the test with SJ-G2, with HT-29 and with MIA was “Active” throughout.
With `CCCc1cc2c(C)cc3c(c2o1)C(=O)c1c(OC(C)C)cccc1C3=O`, the “growth inhibition (GI)” value in the test on A2780, in the test with SMA, in the test with MCF7, in the test on U-87MG ATCC, in the test on A-431 and in the test with NCI-H460 was “Active” throughout. In addition, the “growth inhibition (GI)” value in the test with DU-145, in the test on BE(2)-C, in the test with SJ-G2, with HT-29 and with MIA was “Active” throughout.
On to `CCCc1cc2c(C)cc3c(c2oc1=O)C(=O)c1c(OC(C)C)cccc1C3=O`, for which the “growth inhibition (GI)” value in the test on A2780, in the test with SMA, with MCF7, in the test on U-87MG ATCC, in the test with A-431 and in the test on NCI-H460 was “Active” throughout. For the same molecule, the “growth inhibition (GI)” value in the test on DU-145, in the test with BE(2)-C, with SJ-G2, in the test with HT-29 and in the test with MIA was “Active” throughout.
For `Cc1cc2c(c3oc(=O)c(-c4ccccc4)cc13)C(=O)c1c(OC(C)C)cccc1C2=O`, the “growth inhibition (GI)” value in the test with A2780, with SMA, with MCF7, in the test with U-87MG ATCC, with A-431 and in the test with NCI-H460 was “Active” each time. Also, the “growth inhibition (GI)” value in the test with DU-145, in the test on BE(2)-C, in the test with SJ-G2, with HT-29 and in the test on MIA was “Active” throughout.
Take `CCCCCCc1cc2c(C)cc3c(c2o1)C(=O)c1c(OC(C)C)cccc1C3=O`: the “growth inhibition (GI)” value in the test with A2780, in the test on SMA, in the test on MCF7, in the test with U-87MG ATCC, in the test with A-431 and in the test with NCI-H460 was “Active” throughout. Further, the “growth inhibition (GI)” value in the test with DU-145, with BE(2)-C, with SJ-G2, in the test with HT-29 and in the test on MIA was “Active” throughout.
Regarding `CCC(C)(OCc1ccccc1)c1cc2c(C)cc3c(c2oc1=O)C(=O)c1c(OC(C)C)cccc1C3=O` (centres undefined), the “growth inhibition (GI)” value with A2780, in the test on SMA, in the test on MCF7, with U-87MG ATCC, in the test on A-431 and in the test with NCI-H460 was “Active” each time. For the same molecule, the “growth inhibition (GI)” value in the test with DU-145, in the test with BE(2)-C, in the test on SJ-G2, with HT-29 and in the test on MIA was “Active” in each case.
Consider `Cc1cc2c(c3oc(=O)c(CCCC#N)cc13)C(=O)c1c(OC(C)C)cccc1C2=O`, for which the “growth inhibition (GI)” value with A2780, with SMA, in the test on MCF7, in the test with U-87MG ATCC, in the test on A-431 and in the test with NCI-H460 was “Active” throughout. The “growth inhibition (GI)” value in the test with DU-145, in the test with BE(2)-C, with SJ-G2, in the test on HT-29 and in the test with MIA was “Active” in each case.
